PvdQ inh – P. aeruginosa PvdQ acylase inhibition; purified PvdQ acylase, fluorescence plate reader; inhibition, % at 10 µM; hit rate 0.063% among 340,000; AID 488965; in the data active means inhibition above about 30%, passing the limit was not always enough;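 further: 0% = vehicle neutral wells and 100% = reference inhibitor wells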
dFosB act-1 – mouse delta FosB homodimer activation; purified delta FosB, TAMRA-CDK5 oligo fluorescence polarization; percent of positive-control signal above neutral wells; activation, % at 25 µM; hit rate 0.99% among 340,000;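 active means mean activation above about 17%, with every replicate also reaching it, limit read from the data, passing the limit was not always enough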
rRNA inh HTS – selective bacterial rRNA inhibition in E. coli. AID 720706. GFP signal change (wild-type ribosome), % (concentration not given with the values). E. coli WT GFP vs humanized-ribosome RFP mutants, fluorescence, 24 h; stronger effect = lower value; DMSO median 0, no signal -100. hit rate 1.6% among 350,000;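 active means significant combined selectivity score with lowered wild-type GFP, culture density cut under 30%, mutant RFP and density less affected; inactive means any of these conditions unmet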
SR-BI uptake up – SR-BI HDL lipid transfer activation | hit rate 0.096% among 320,000 | AID 504775 | CHO ldlA[mSR-BI] cells, DiI-HDL uptake fluorescence, 3 h; 100 = double the neutral-control signal | activation, % at 12.5 µM;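 active means mean replicate activation of at least 60% and every replicate at or above 60%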;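 further: 0% = median plate neutral-control signal and 100% = twice that signal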
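Assay system: CHO ldlA[mSR-BI] cells, LDL receptor-null, SR-BI overexpressing; medium: Ham's F12 with 0.5% BSA, HEPES 25 mM, pH 7.4; also added: DiI-HDL 10 µg/mL; timing: 3 h uptake period with compound, 37 °C; signal: DiI fluorescence, bottom read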
XiGFP reactiv – activators of X-chromosome reactivation in mouse fibroblasts; activation, % at 7.58 µM; hit rate 0.055% among 360,000; XiGFP mouse fibroblasts, % GFP-positive cells imaging, 3 d; cells co-treated with 5-aza-dC sensitizer; scaled so ellipticine positive control = 100%;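 active means mean normalized replicate activation at least 10% and every replicate at or above 10%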;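 further: 0% = median of on-plate neutral control wells and 100% = ellipticine 6 µM median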
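assay system = SV40-immortalized XiGFP fibroblast cells, line 68-5-11 | buffer or medium = DMEM plus 5-aza-dC sensitizer | doses = single-point pinned compound dosing | times = 3-day compound exposure, then 15 min fixation at room temperature | benchmarks = positive control ellipticine, 6 µM final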
SR-BI DiI inh – blocks mouse SR-BI lipid uptake from DiI-HDL; inhibition, % at 12.5 µM; ldlA[mSR-BI] CHO cells, DiI-HDL uptake fluorescence, 3 h; Q61009; AID 488896; hit rate 0.96% among 320,000;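 active means mean replicate inhibition of at least 70% and a set share of replicates each scoring 70 or more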;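 further: 0% = median of neutral control wells and 100% = median of positive control wells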
Target sequence (Q61009 whole entry, looked up): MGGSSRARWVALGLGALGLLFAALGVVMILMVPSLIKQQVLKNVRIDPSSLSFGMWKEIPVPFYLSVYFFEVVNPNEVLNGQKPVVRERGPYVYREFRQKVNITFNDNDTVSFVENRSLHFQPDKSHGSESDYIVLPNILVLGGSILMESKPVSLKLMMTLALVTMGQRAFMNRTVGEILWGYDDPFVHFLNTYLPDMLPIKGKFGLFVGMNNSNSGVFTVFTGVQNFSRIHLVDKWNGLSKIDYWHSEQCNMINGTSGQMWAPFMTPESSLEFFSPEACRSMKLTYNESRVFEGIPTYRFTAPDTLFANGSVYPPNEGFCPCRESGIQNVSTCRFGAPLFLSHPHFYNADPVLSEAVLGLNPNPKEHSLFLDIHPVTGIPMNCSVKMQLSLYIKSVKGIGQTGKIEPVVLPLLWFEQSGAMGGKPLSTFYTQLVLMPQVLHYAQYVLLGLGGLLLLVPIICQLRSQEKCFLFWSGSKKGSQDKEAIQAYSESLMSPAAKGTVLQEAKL
dFosB act-2 – activators of mouse delta FosB homodimer DNA binding; 2,400 tested, under 10 active; purified delta FosB, TAMRA-CDK5 oligo fluorescence polarization; normalised: neutral wells 0, positive control 100; shares compounds with dFosB act-1; activation, % at 24.9 µM;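 active means highest replicate activation at or above 34% and every replicate reaching that threshold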;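 further: higher polarization means more probe DNA bound by delta FosB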
Active calls of the source: *; u = inconclusive; x = no result given. Compounds with a hit are over-represented: about 2.6% of the library has one in this group of screens.

SMILES	PvdQ inh	dFosB act-1	rRNA inh HTS	SR-BI uptake up	XiGFP reactiv	SR-BI DiI inh	dFosB act-2
Cc1nc(C(=O)NC2CC2)sc1C1(C)CC(c2ccccc2)=NO1 (stereo not given)	-28	-4	-5	-31	0	31	x
C=CCN=Cc1sc2ccc(OCC)cc2c1O	x	x	8	x	0	x	x
O=C(C[C@H]1C=C[C@@H](NC(=O)Nc2ccccc2F)[C@H](CO)O1)NCc1ccccc1	x	x	-2	x	0	x	x
CC(OC(=O)c1cccc(-n2cnnn2)c1)C(=O)Nc1ccc(F)c(F)c1F (stereo not given)	-19	30*	1	-1	0	1	-1
Cc1ccc(CNC(=S)Nc2ccc(NS(=O)(=O)c3ccc(C)cc3)cc2)cc1	-6	19*	-23	-25	0	25	3
CC(OC(=O)c1cc2ccccc2cc1O)C(=O)Nc1ccc(S(N)(=O)=O)cc1 (stereo not given)	1	25*	-1	-9	1	9	0
CCOc1cc(C(=O)NCc2ccccc2)ccc1OCC(=O)N1CCOCC1	11	-12	13	7	0	-7	x
Cc1ccc(Cn2c(=N)n(CC(=O)c3ccccc3)c3ccccc32)cc1	1	30*	-28	-3	0	3	8
Cc1ccccc1N(C(=O)c1snc(C(N)=O)c1N)C(C(=O)NCc1ccccc1)c1ccc(O)cc1 (stereo not given)	-12	41*	-3	x	0	x	5
O=C(N/N=C/c1cc2c(cc1Br)OCO2)c1c[nH]c2ccccc12	-2	29*	x	-3	0	3	2
C=CCn1c(N)cc(=O)nc1SC(C)C(=O)Nc1cccc2ccccc12 (stereo not given)	-15	1	x	-9	x	9	x
O=c1[nH]c2cc3c(cc2cc1C(c1nnnn1Cc1ccccc1)N1CCN2CCCC2C1)OCCO3 (stereo not given)	-16	22*	x	1	x	-1	-12
C=CCn1c(SCC(=O)NCc2ccc3c(c2)OCO3)nc2scc(-c3ccc(F)cc3)c2c1=O	9	45*	x	37	x	-37	1
COc1ccccc1/C=C/C(=O)NC(=S)Nc1ccc(S(=O)(=O)N(C)c2ccccc2)cc1	-5	24*	x	-10	x	10	1
CC(=O)c1ccc(OCC(O)CN2CCN(CCN3C(=O)c4cccc5cccc(c45)C3=O)CC2)cc1 (stereo not given)	-9	38*	x	-35	0	35	-5
CCc1ccccc1NC(=O)Cn1nnc(C(=O)NCc2cccs2)c1N	-9	40*	x	21	0	-21	0
COC(=O)c1ccc(NC(=O)C(=O)c2c[nH]c3ccccc23)cc1	-11	72*	10	-24	0	24	7
CCOC(=O)CSc1nnc(-c2ccc(OC)cc2)n1CC	-17	2	x	15	x	-15	x
CCN(CC)S(=O)(=O)c1cccc(C(=O)/C=C2/N(C)c3ccccc3C2(C)C)c1	-15	-2	4	-39	0	39	x
COc1ccc(OC)c(-c2cc(C(=O)Nc3sc4c(c3C#N)CCC(C)C4)c3ccccc3n2)c1 (stereo not given)	0	-4	x	-74	x	u	x
COc1ccc(/C=N/NC(=O)c2cc(-c3ccc4c(c3)OCO4)n[nH]2)cc1OC	-6	73*	-20*	-31	0	31	-4
Fc1ccc(-c2cn(-c3ccccc3)c3[n+]2CCS3)cc1	-12	-1	12	18	0	-18	x
O=C(Nc1ccc(-c2noc(CCc3ccccc3)n2)cc1)c1cccnc1	1	-6	x	-7	x	7	x
CCN(CC)CCNC(=O)c1ccc(NC(=O)/C=C/c2cc(OC)c(OC)c(OC)c2)cc1	8	52*	x	-22	0	22	-1
CC(=O)c1cn(CC(=O)Nc2ccccc2F)c2ccccc12	0	-1	7	11	0	-11	x
SMILES	PvdQ inh	dFosB act-1	rRNA inh HTS	SR-BI uptake up	XiGFP reactiv	SR-BI DiI inh	dFosB act-2
COc1cccc(NC(=O)Cn2nnc(C(=O)NCCc3ccccc3)c2N)c1	10	37*	8	-16	0	16	3
NC(=O)COC(=O)CCCc1nc2ccccc2s1	-9	7	x	15	x	-15	x
CCOC(=O)c1sc(NC(=O)CCc2ccc(OC)cc2)nc1C	5	25*	5	x	2	x	0
CC(=O)c1sc(NC(=O)C2CCCN2S(=O)(=O)c2ccccc2F)nc1C (stereo not given)	6	21*	7	-2	0	2	0
Cc1ccccc1OCc1nc(-c2ccc(NC(=O)c3ccc4c(c3)OCO4)cc2)no1	4	19*	x	-91	x	91*	0
O=c1oc(-c2ccccc2NS(=O)(=O)c2ccccc2)nc2ccccc12	5	3	x	11	x	-11	x
O=C(Nc1cccnc1Cl)c1cc(-c2cccc(O)c2)on1	-2	55*	2	0	0	0	8
CCCCCCc1c(O)nc(SCCN2CCOCC2)[nH]c1=O	14	2	1	5	0	-5	x
CC1CC(C)CN(C(=S)SCc2nc(N)nc(Nc3ccccc3)n2)C1 (stereo not given)	-6	38*	-22*	-2	0	2	3
NC(c1ccccc1)c1csc(NC(=O)Nc2ccc(OC(F)(F)F)cc2)n1 (stereo not given)	x	x	-58	x	0	x	x
O=S(=O)(c1ccccc1)N1CCN(c2nnnn2-c2ccccc2)CC1	-3	u	x	-2	x	2	x
Cc1ccc(S(=O)(=O)Nc2ccc3c(c2)C(=O)N([C@@H](C)CO)C[C@H](C)[C@@H](CN(C)C(=O)Nc2ccc4c(c2)OCO4)O3)cc1	x	x	1	x	0	x	x
O=C(CNC(=O)c1ccccc1Br)N/N=C/c1ccccc1O	-8	9	-13	1	0	-1	x
O=C(COC(=O)c1n[nH]c2ccccc12)Nc1ccccc1	-3	0	-7	20	0	-20	x
CC=Cc1ccc2n(c1=O)C[C@@H]1[C@@H](CO)[C@H](C(=O)NCCOC)[C@H]2N1Cc1ccccc1 (mixture of isomers)	x	x	-1	x	0	x	x
CCOC(=O)Cn1c(=O)n(Cc2ccco2)c(=O)c2ccc(C(=O)NCCc3ccccc3)cc21	-20	-1	x	x	x	5	x
COc1cc(NC(=O)CSc2nnc(-c3cc(C)on3)o2)cc(OC)c1	-1	2	-2	-1	0	1	x
O=C(c1cc2ccccc2o1)N1CCN(S(=O)(=O)c2ccc(F)c(F)c2F)CC1	2	33*	13	7	0	-7	-1
O=C(N/N=C/c1ccc2c(c1)OCO2)c1ccc(NC(=O)c2ccc(F)cc2)cc1	2	103*	-3	x	0	x	-1
